Results taken from ChEMBL document CHEMBL1122142, “Synthesis and antiinflammatory activity of hexahydrothiopyrano[4,3-c]pyrazoles and related analogues” (J Med Chem, 1982).

What was measured:
Mus musculus [1] = assay: Inhibition of Mouse Active Arthus reaction following 150 mg/Kg i.p.; 41-60% inhibition.; assay type: functional; details: Mus musculus, ip
Cavia porcellus [2] = assay: The compound was evaluated for the delayed hypersensitivity skin reaction (DHSR) activity after subcutaneous administration; 11/27
Mus musculus [3] = assay: Inhibition of Mouse active Arthus (MAA) reaction activity was determined for peroral dose of 300 mg/kg in mouse; 31-40%; assay type: functional; details: route oral
Mus musculus [4] = species on record: Mus musculus; assay: The compound was evaluated for the mouse active Arthus (MAA) reaction activity expressed as inhibitory dose.; assay type: functional; details: read-out: ID50 (the source's name)
Procedure, shortened: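 CD-1 mice were sensitized ip with a 1:1 Freund's complete adjuvant emulsion containing BSA in saline, 5 weeks before challenge. Compound was suspended in 1% Na CMC in pyrogen-free saline and given as one ip or oral dose 1 h before skin challenge with BSA. Screening doses were 150 mg/kg ip and 300 mg/kg po, with some at 75 or 50 mg/kg ip. Lesions were excised 3.5 h after challenge and weighed against controls.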

Cavia porcellus [5] = assay: The compound was evaluated for the delayed hypersensitivity skin reaction (DHSR) activity after subcutaneous administration; 8/1
Mus musculus [6] = assay: Mouse active Arthus (MAA) reaction activity was determined for an ip dose of 150 mg/kg in mouse; 31-40%; assay type: functional; details: route intraperitoneal
Cavia porcellus [7] = assay: Tested in delayed hypersensitivity skin reaction (DHSR) after subcutaneous administration, activity reported as percent inhibition of erythema/induration of lesion; 7/1; assay type: functional
Procedure, shortened: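 Male Hartley guinea pigs were sensitized with Mycobacterium tuberculosis in Freund's incomplete adjuvant, injected into each hind footpad and subcutaneously at the neck. After 3 weeks, 1.2 μg PPD was given intradermally. Compound in sesame oil was given sc, 3 animals per group, 30 min before and 5 h after PPD; screening dose 50 mg/kg.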

Mus musculus [8] = assay: Inhibition of Mouse active Arthus (MAA) reaction activity was determined for peroral screening dose of 150 mg/kg in mouse; 21-30%; assay type: functional; details: route oral

How did the inhibition in vivo at 150 mg/kg (Mus musculus [1]) turn out when `CN1CCN(CCCN2N=C3/C(=C/c4ccc([S+](C)[O-])cc4)CSCC3C2c2ccc([S+](C)[O-])cc2)CC1.O=C(O)/C=C\C(=O)O` (stereo not drawn) was run?
Its inhibition in vivo at 150 mg/kg is 41%.

What about the Activity (Cavia porcellus [2]) of the same molecule?
Its Activity is 11.

What about the inhibition in vivo at 300 mg/kg (Mus musculus [3]) of the same molecule?
Its inhibition in vivo at 300 mg/kg is 31%.

What about the ED50 (Mus musculus [4]) of the same molecule?
Its ED50 is 190 mg/kg.

For `C#CCN1N=C2/C(=C/c3cccc(C(F)(F)F)c3)CS(=O)(=O)CC2C1c1cccc(C(F)(F)F)c1` (stereo not drawn), which Activity (Cavia porcellus [5]) is on record?
Its Activity is 8.

What about the inhibition in vivo at 150 mg/kg (Mus musculus [6]) of the same molecule?
Its inhibition in vivo at 150 mg/kg is 31%.

What does the source list for `CCCN1N=C2/C(=C/c3ccc(C(C)(C)C)cc3)CS(=O)(=O)CC2C1c1ccc(C(C)(C)C)cc1` (stereo not drawn)?
Activity (Cavia porcellus [7]): 7; inhibition in vivo at 150 mg/kg (Mus musculus [8]): 21%
